Data published in ChEMBL document CHEMBL4219224, “Structure based drug design and in vitro metabolism study: Discovery of N-(4-methylthiophenyl)-N,2-dimethyl-cyclopenta[d]pyrimidine as a potent microtubule targeting agent” (Bioorg Med Chem, 2018).

System: not listed separately
Assay: Retention time of the compound in human liver microsomes at 20 uM by LC-MS/MS analysis
Assay type: ADME, microsome
Summary of the method: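 Human liver microsomes (both genders; 1.0 mg/mL) in 100 mM PBS pH 7.4 with 3 mM MgCl2 and 10 mM NADPH, preincubated at 37 °C. Reaction started with compound at 20 μM final (from DMSO stock); propranolol 5 μM as control. Aliquots at 0 and 60 min quenched in ice-cold ACN. Analysed by LC/MS/MS on a C18 column, 5–75% B gradient over 30 min, ESI.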

Structure (SMILES)	Retention_time [min]
Cc1nc2c(c(N(C)c3ccc(S(C)(=O)=O)cc3)n1)CCC2	9.6
Cc1nc2c(c(N(C)c3ccc([S+](C)[O-])cc3)n1)CCC2 (configuration not stated)	7.9

Species: Bos taurus
Assay: Inhibition of [3H]colchicine binding to bovine brain tubulin at 5 uM measured after 10 mins by scintillation counting method relative to control
Summary of the method: (§1)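 Reactions of 0.1 mL held 1.0 μM bovine brain tubulin, 5.0 μM [3H]colchicine, inhibitor at 1.0 or 5.0 μM, colchicine-binding stabilizing components and 5% DMSO, assembled on ice with tubulin added last. Incubated 10 min at 37 °C, stopped with ice water, filtered through DEAE-cellulose filters. Bound radiolabel counted by scintillation.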

Structure (SMILES)	inhibition [%]
COc1ccc(N(C)c2nc(C)nc3c2CCC3)cc1C	83
Cc1nc2c(c(N(C)c3ccc4c(c3)CCO4)n1)CCC2	85
Cc1nc2c(c(N(C)c3ccc([S+](C)[O-])cc3)n1)CCC2 (configuration not stated)	93
Cc1nc2c(c(N(C)c3ccc(N(C)C)cc3)n1)CCC2	85
COc1ccc(N(C)c2nc(C)nc3c2CCC3)cc1	92

System: not listed separately
Assay: Induction of microtubule depolymerization in rat A10 cells by indirect immunofluorescence method
Assay type: cell-based
Summary of the method: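 A-10 cells, which arrest in interphase, used to score loss of interphase microtubules. EC50 values calculated per an earlier method, minimum of three independent experiments.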

Structure (SMILES)	EC50 [nM]
Cc1nc2c(c(N(C)c3ccc(S(C)(=O)=O)cc3)n1)CCC2	> 10000
COc1ccc(N(C)c2nc(C)nc3c2CCC3)cc1C	56
Cc1nc2c(c(N(C)c3ccc4c(c3)CCO4)n1)CCC2	70
COc1ccc([C@H](C)N(C)c2nc(C)nc3c2CCC3)cc1	> 10000
COc1ccc([C@@H](C)N(C)c2nc(C)nc3c2CCC3)cc1	> 10000
Cc1nc2c(c(N(C)c3ccc(N)cc3)n1)CCC2	5120
COc1ccc(CN(C)c2nc(C)nc3c2CCC3)cc1	> 10000
Cc1nc2c(c(N(C)c3ccc([S+](C)[O-])cc3)n1)CCC2 (configuration not stated)	31
Cc1nc2c(c(N(C)c3ccc(O)cc3)n1)CCC2	5560
Cc1nc2c(c(N(C)c3ccc(N(C)C)cc3)n1)CCC2	40
CNc1ccc(N(C)c2nc(C)nc3c2CCC3)cc1	45
COc1ccc(/C=C\c2cc(OC)c(OC)c(OC)c2)cc1O [COMBRETASTATIN A4]	13
COc1ccc(N(C)c2nc(C)nc3c2CCC3)cc1	26

System: SK-OV-3
Assay: Antiproliferative activity against human SKOV3 cells by SRB assay
Assay type: functional, cell-based

Structure (SMILES)	IC50 [nM]
COc1ccc(N(C)c2nc(C)nc3c2CCC3)cc1C	23.9
Cc1nc2c(c(N(C)c3ccc4c(c3)CCO4)n1)CCC2	18.7
Cc1nc2c(c(N(C)c3ccc([S+](C)[O-])cc3)n1)CCC2 (configuration not stated)	12.6
Cc1nc2c(c(N(C)c3ccc(N(C)C)cc3)n1)CCC2	13
CNc1ccc(N(C)c2nc(C)nc3c2CCC3)cc1	36.3

System: HeLa
Assay: Antiproliferative activity against human HeLa cells by SRB assay
Assay type: functional, cell-based

Structure (SMILES)	IC50 [nM]
COc1ccc(N(C)c2nc(C)nc3c2CCC3)cc1C	22.8
Cc1nc2c(c(N(C)c3ccc4c(c3)CCO4)n1)CCC2	16
Cc1nc2c(c(N(C)c3ccc([S+](C)[O-])cc3)n1)CCC2 (configuration not stated)	6.8
Cc1nc2c(c(N(C)c3ccc(N(C)C)cc3)n1)CCC2	11.3
CNc1ccc(N(C)c2nc(C)nc3c2CCC3)cc1	31
COc1ccc(N(C)c2nc(C)nc3c2CCC3)cc1	12

System: not listed separately
Assay: Resistance index, ratio of IC50 for human SKOV3-MDR1-M6/6 cells to IC50 for human SKOV3 cells
Assay type: functional
Summary of the method: (§2)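 Antiproliferative IC50 by SRB assay (cellular protein) in each isogenic pair: SK-OV-3 parental versus Pgp-expressing, and parental HeLa versus wild-type βIII-tubulin-expressing HeLa. Rr is the IC50 ratio of the modified line to the parental line. At least three independent experiments, each in triplicate, mean ± SD.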

Structure (SMILES)	Ratio IC50
COc1ccc(N(C)c2nc(C)nc3c2CCC3)cc1C	2
Cc1nc2c(c(N(C)c3ccc4c(c3)CCO4)n1)CCC2	1.6
Cc1nc2c(c(N(C)c3ccc([S+](C)[O-])cc3)n1)CCC2 (configuration not stated)	1.6
Cc1nc2c(c(N(C)c3ccc(N(C)C)cc3)n1)CCC2	1.7
CNc1ccc(N(C)c2nc(C)nc3c2CCC3)cc1	1.4

System: not listed separately
Assay: Antiproliferative activity against human SKOV3-MDR1-M6/6 cells by SRB assay
Assay type: functional

Structure (SMILES)	IC50 [nM]
COc1ccc(N(C)c2nc(C)nc3c2CCC3)cc1C	47.5
Cc1nc2c(c(N(C)c3ccc4c(c3)CCO4)n1)CCC2	29.8
Cc1nc2c(c(N(C)c3ccc([S+](C)[O-])cc3)n1)CCC2 (configuration not stated)	19.9
Cc1nc2c(c(N(C)c3ccc(N(C)C)cc3)n1)CCC2	22.6
CNc1ccc(N(C)c2nc(C)nc3c2CCC3)cc1	49.7
COc1ccc(/C=C\c2cc(OC)c(OC)c(OC)c2)cc1O [COMBRETASTATIN A4]	6.6
COc1ccc(N(C)c2nc(C)nc3c2CCC3)cc1	16.4

Species: Bos taurus
Assay: Inhibition of [3H]colchicine binding to bovine brain tubulin at 1 uM measured after 10 mins by scintillation counting method relative to control
Summary of the method: as §1

Structure (SMILES)	inhibition [%]
COc1ccc(N(C)c2nc(C)nc3c2CCC3)cc1C	59
Cc1nc2c(c(N(C)c3ccc4c(c3)CCO4)n1)CCC2	64
Cc1nc2c(c(N(C)c3ccc([S+](C)[O-])cc3)n1)CCC2 (configuration not stated)	79
Cc1nc2c(c(N(C)c3ccc(N(C)C)cc3)n1)CCC2	65
COc1ccc(N(C)c2nc(C)nc3c2CCC3)cc1	70

System: MDA-MB-435 (human)
Assay: Antiproliferative activity against human MDA-MB-435 cells by SRB assay

Structure (SMILES)	IC50 [nM]
COc1ccc(N(C)c2nc(C)nc3c2CCC3)cc1C	18.4
Cc1nc2c(c(N(C)c3ccc4c(c3)CCO4)n1)CCC2	12.1
Cc1nc2c(c(N(C)c3ccc(N)cc3)n1)CCC2	1220
COc1ccc(CN(C)c2nc(C)nc3c2CCC3)cc1	450
Cc1nc2c(c(N(C)c3ccc([S+](C)[O-])cc3)n1)CCC2 (configuration not stated)	7.9
Cc1nc2c(c(N(C)c3ccc(O)cc3)n1)CCC2	405
Cc1nc2c(c(N(C)c3ccc(N(C)C)cc3)n1)CCC2	8.2
CNc1ccc(N(C)c2nc(C)nc3c2CCC3)cc1	20
COc1ccc(/C=C\c2cc(OC)c(OC)c(OC)c2)cc1O [COMBRETASTATIN A4]	3.4

System: not listed separately
Assay: Inhibition of bovine brain tubulin polymerization assessed as reduction in tubulin assembly pretreated for 15 mins followed by GTP addition by spectrophotometric method
Parameters: species or system Bos taurus
Summary of the method: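 Placed on ice, then 0.4 mM GTP (final) added. Turbidity read at 350 nm after a jump from 0 °C to 30 °C.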

Structure (SMILES)	IC50 [nM]
COc1ccc(N(C)c2nc(C)nc3c2CCC3)cc1C	1100
Cc1nc2c(c(N(C)c3ccc4c(c3)CCO4)n1)CCC2	1200
Cc1nc2c(c(N(C)c3ccc([S+](C)[O-])cc3)n1)CCC2 (configuration not stated)	1100
Cc1nc2c(c(N(C)c3ccc(N(C)C)cc3)n1)CCC2	1200
COc1ccc(N(C)c2nc(C)nc3c2CCC3)cc1	1600

System: HeLa
Assay: Resistance index, ratio of IC50 for human HeLa cells expressing wild type beta3 tubulin to IC50 for human HeLa cells
Assay type: functional
Summary of the method: as §2

Structure (SMILES)	Ratio IC50
COc1ccc(N(C)c2nc(C)nc3c2CCC3)cc1C	0.9
Cc1nc2c(c(N(C)c3ccc4c(c3)CCO4)n1)CCC2	0.9
Cc1nc2c(c(N(C)c3ccc([S+](C)[O-])cc3)n1)CCC2 (configuration not stated)	1.5
Cc1nc2c(c(N(C)c3ccc(N(C)C)cc3)n1)CCC2	0.9
CNc1ccc(N(C)c2nc(C)nc3c2CCC3)cc1	0.6

System: HeLa
Assay: Antiproliferative activity against human HeLa cells expressing wild type beta3 tubulin by SRB assay
Assay type: functional, cell-based

Structure (SMILES)	IC50 [nM]
COc1ccc(N(C)c2nc(C)nc3c2CCC3)cc1C	20.6
Cc1nc2c(c(N(C)c3ccc4c(c3)CCO4)n1)CCC2	15.1
Cc1nc2c(c(N(C)c3ccc([S+](C)[O-])cc3)n1)CCC2 (configuration not stated)	10
Cc1nc2c(c(N(C)c3ccc(N(C)C)cc3)n1)CCC2	9.8
COc1ccc(N(C)c2nc(C)nc3c2CCC3)cc1	9.6
